Experiment: Toxicity liver stage against HepG2, at 10uM
Format: cell-based
Set-up: test concentration 10 uM, cell line HepG2-A16-CD81EGFP
Details: human, HepG2-A16-CD81EGFP cells; read-out: INHIBITION
Procedure, shortened: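 Uninfected HepG2-A16-CD81EGFP cells, 3 × 10^3 per well, 1536-well, plated on prespotted compound at 10 μM final, parasite-free screening media added to match infected plates; puromycin 10 μM positive, DMSO 0.5% negative; run in parallel with 48 h PbLuc assay at 37 °C, 5% CO2; viability by CellTiter-Glo luminescence, normalized to controls.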

Cc1ncccc1NC(=O)[C@@H]1CCO[C@@H]2CCN(c3ccncn3)C[C@H]21
cytotoxicity at 10 µM: 5.59%

Cn1cc(CN2CCCC3(CCN(Cc4cccnc4)C3=O)C2)cn1 (centres undefined)
cytotoxicity at 10 µM: -3.99%

CC[C@H](C)Cn1nc(C2CCNCC2)n(Cc2ccccc2)c1=O
cytotoxicity at 10 µM: -5.82%

Cc1ccc(CN2CCCC23CCN(S(=O)(=O)c2ccccc2)C3)o1 (centres undefined)
cytotoxicity at 10 µM: 0.642%

COC(=O)[C@@H]1CN(C(=O)Nc2ccccc2)CCN1C(C)=O
cytotoxicity at 10 µM: 4.23%

COc1cccc(CN(C)C(=O)CSc2ccc3c(c2)OCCO3)c1
cytotoxicity at 10 µM: -7.97%

N#Cc1nc(COc2ccc3c(c2)OCO3)oc1NC1CC1
cytotoxicity at 10 µM: -43%

CCC(O)CN1CCN(C(=O)c2cccc3[nH]ncc23)CC1 (centres undefined)
cytotoxicity at 10 µM: -11.2%

Cc1cc(C)nc(C2CCN(C(=O)CO)CC2)n1
cytotoxicity at 10 µM: 2.53%

CC(C)CCN1C2(CCN(C(=O)C3(C)CC3)C2)c2ccccc2S1(=O)=O (centres undefined)
cytotoxicity at 10 µM: -7.42%

CCNC(=O)c1ccc(NC(=O)N(C)Cc2cccn2C)c(C)c1
cytotoxicity at 10 µM: -0.132%

CC(C)(C)NCC(=O)N1CCCC(n2ccnc2)C1 (centres undefined)
cytotoxicity at 10 µM: 0.462%

CC(=O)c1c(C)nn(S(=O)(=O)c2ccc(Cl)cc2)c1C
cytotoxicity at 10 µM: -6.74%

Cc1cccc(CNC2CC(=O)N(Cc3cccc(F)c3)C2)c1 (centres undefined)
cytotoxicity at 10 µM: 1.22%

O=S(=O)(NC[C@]12COC[C@H]1CN(CCc1ccccc1)C2)C1CC1
cytotoxicity at 10 µM: 12.7%

Cn1cc(CCC(=O)N2C[C@@H]3CC[C@H]2CN(Cc2cccnc2)C3)cn1
cytotoxicity at 10 µM: -12.4%

O=C(c1cccnc1)N1CC(S(=O)(=O)c2ccc(Cl)cc2)C1
cytotoxicity at 10 µM: -0.649%

COCCCS(=O)(=O)N1CCN(C(=O)CO)CC1
cytotoxicity at 10 µM: -0.995%

Cc1ccc(CCNc2ncnc3sc4c(c23)CCNC4)o1
cytotoxicity at 10 µM: 3.94%

Cc1cc(C2CCC2)nc(NCC(C)(C)N2CCCC2)n1
cytotoxicity at 10 µM: -0.21%

N#Cc1cccnc1NCc1ccc(S(=O)(=O)NC2CC2)cc1
cytotoxicity at 10 µM: 6.25%

FC(F)(F)CCN(Cc1ccon1)C1CCCC1
cytotoxicity at 10 µM: 1.87%

Cc1cc(NC(=O)N2CCCC(CO)C2)nn1-c1ccccc1Cl (centres undefined)
cytotoxicity at 10 µM: 8.23%

Cc1ccccc1N1CCN(c2ccncn2)C(C)C1 (centres undefined)
cytotoxicity at 10 µM: 22.6%

c1cc(-c2noc(CN3CCc4c(ncn4C4CC4)C3)n2)cs1
cytotoxicity at 10 µM: 4.71%

Cc1cccc(CNCCOc2ccc(S(C)(=O)=O)cc2)c1
cytotoxicity at 10 µM: -0.302%

Cc1ccc(F)c(N2CCCC(Nc3nccn4cnnc34)C2=O)c1 (centres undefined)
cytotoxicity at 10 µM: -0.115%

CC(Cn1cccn1)NC(=O)N1CCN(Cc2cccnc2)CC1 (centres undefined)
cytotoxicity at 10 µM: -18.2%

COC(=O)c1cc2c(=O)n(C3CCCC3)ccc2nc1C
cytotoxicity at 10 µM: -43.9%

Cc1cnn(C2CCCN(C(=O)c3ccnc(-n4cncn4)c3)C2)c1 (centres undefined)
cytotoxicity at 10 µM: -0.565%

Cc1cc(C(=O)N2CCN(c3nc4ccccc4s3)CC2)no1
cytotoxicity at 10 µM: -110%

Cc1ccc(C(=O)NC2CC2)c(-n2cnnn2)c1C
cytotoxicity at 10 µM: -2.27%

CC1(C(=O)N2CCOCC2)CN(Cc2cccnc2)CCO1 (centres undefined)
cytotoxicity at 10 µM: -9%

COc1ccccc1[C@@H]1CN(Cc2ccncc2)C[C@H]1C(=O)O
cytotoxicity at 10 µM: -4.23%

C[C@H]1C[C@@H]2CCN(C(=O)c3ccccn3)C[C@H]2O1
cytotoxicity at 10 µM: 4.17%

CCc1nccn1CCC(=O)N1CC[C@@H](c2ccc(F)cc2)[C@H](O)C1
cytotoxicity at 10 µM: -7.79%

Cc1nccn1C1CCCN(C(=O)c2ccc(N(C)C)nc2)C1 (centres undefined)
cytotoxicity at 10 µM: -7.62%

O=C(Nc1cccc(F)c1)C1CCN(Cc2noc(C3CC3)n2)CC1
cytotoxicity at 10 µM: 13.2%

Cc1cnc(N2CCCC3(COCCN(c4ccc(C)nn4)C3)C2)nc1 (centres undefined)
cytotoxicity at 10 µM: -126%

COc1cc2ncn(Cc3ncc[nH]3)c(=O)c2cc1OC
cytotoxicity at 10 µM: 5.56%

c1cc(CNCC2CNc3ccnn3C2)cc(OC2CCCCC2)n1 (centres undefined)
cytotoxicity at 10 µM: -8.78%

O=C(CNc1cc(F)ccc1OC(F)F)NCC(F)(F)F
cytotoxicity at 10 µM: -2.79%

CN1CCC(N2CCOC[C@H]2c2nc(C(C)(C)C)c[nH]2)CC1
cytotoxicity at 10 µM: 2.73%

CN1C[C@@H](O)[C@]2(CCN(C(=O)OCc3ccccc3)C2)S1(=O)=O
cytotoxicity at 10 µM: -0.53%

CC(C)(C)CN1CC(COc2ccccc2)Oc2ccncc2S1(=O)=O (centres undefined)
cytotoxicity at 10 µM: -65.3%

CCS(=O)(=O)c1ccccc1C(=O)N1CCCC(n2cccn2)C1 (centres undefined)
cytotoxicity at 10 µM: -29.9%

CN(C)C(=O)Cn1cc(C(=O)NCCc2ccc(Cl)cc2Cl)nn1
cytotoxicity at 10 µM: -2.35%

Cc1oncc1C(=O)N[C@@H]1CN(Cc2ccoc2)C[C@@H]2CCCO[C@@H]21
cytotoxicity at 10 µM: -108%

NC(=O)c1ccc(N2CCN(Cc3cccc4nsnc34)CC2)nc1
cytotoxicity at 10 µM: 34.1%

CCN(C(=O)COC)C(c1cccnc1)c1cc(C)cc(C)c1 (centres undefined)
cytotoxicity at 10 µM: -20.9%

N#Cc1ccc(CNC(=O)NC2CCN(CC(F)F)CC2)cc1
cytotoxicity at 10 µM: -6.96%

CCN1CC(O)CN(C(=O)c2ccc(SC)cc2)CC1=O (centres undefined)
cytotoxicity at 10 µM: 6.88%

CCN(Cc1ccco1)C(C)c1nc(C(C)C)no1 (centres undefined)
cytotoxicity at 10 µM: 15.6%

CC(C)[C@]1(O)CN(C(=O)C2(Cn3cccn3)CC2)C[C@H]1C
cytotoxicity at 10 µM: 1.79%

Cc1nn(C)c(C)c1CN(CCO)C(=O)C1COc2ccccc2C1 (centres undefined)
cytotoxicity at 10 µM: -8.07%

CN1[C@@H]2CC[C@H]1CN(C(=O)CCc1csc(N)n1)CC2
cytotoxicity at 10 µM: -0.0143%

c1ccc(-c2nnn3c2COC(CNCC2CCOCC2)C3)cc1 (centres undefined)
cytotoxicity at 10 µM: 11%

O=C(Nc1cccnc1)N(Cc1ccccc1)C1CC1
cytotoxicity at 10 µM: 7.78%

CCn1cc(CN2CCCN(C(=O)c3ccc(C)o3)CC2)cn1
cytotoxicity at 10 µM: -13.9%

Cc1nc(CN2CCCC(NCCOc3ccccc3C#N)C2)no1 (centres undefined)
cytotoxicity at 10 µM: -1.13%

Cn1ncc2ccc(C3CCCN(Cc4ccsc4)C3)nc21 (centres undefined)
cytotoxicity at 10 µM: 8.61%

CCc1c(C)nc2cc(C3CCN(CCc4ccccc4)C3)nn2c1O (centres undefined)
cytotoxicity at 10 µM: -20.1%

Cc1nc(C)n(CC2CN(Cc3cscn3)CCO2)n1 (centres undefined)
cytotoxicity at 10 µM: -4.22%

Cc1cc(C)nc(CCNC(=O)[C@H]2CNC[C@@H](C(=O)N3CCCC3)C2)n1
cytotoxicity at 10 µM: -20.9%

NC(=O)C1CCCN1C(=O)c1cc(C2CC2)nc2ccc(F)cc12 (centres undefined)
cytotoxicity at 10 µM: 1.75%

O=C(NC1CC1)[C@@H]1CCO[C@@H]2CCN(C3CCOCC3)C[C@@H]21
cytotoxicity at 10 µM: -9.87%

Cc1nn(C)c(N2CCOCC2)c1CNCc1ccc(Cl)s1
cytotoxicity at 10 µM: 4.09%

COc1ccccc1OC1CCN(C(=O)c2c[nH]c(=O)[nH]c2=O)CC1
cytotoxicity at 10 µM: 8.45%

COCCN1CCN(Cc2cccc(C(=O)N(C)C)c2)CC1
cytotoxicity at 10 µM: -6.79%

Cc1noc(C)c1CN(C)C(=O)NCCOc1ccc(F)cc1F
cytotoxicity at 10 µM: -0.0414%

O=C(c1cnccn1)N1CCOC2(CCCN(c3ncccc3F)C2)C1 (centres undefined)
cytotoxicity at 10 µM: 0.199%

O=C(NC1CCCc2c1[nH]c1ccc(F)cc21)c1n[nH]c2c1CCC2 (centres undefined)
cytotoxicity at 10 µM: 51.7%

NC(=O)CN1CC2(CCC1=O)CCN(Cc1cc(F)ccc1Cl)CC2
cytotoxicity at 10 µM: 18.6%

Cc1cnn(CCC(=O)Nc2cccnc2N2CCC(CO)CC2)c1
cytotoxicity at 10 µM: -2%

O=c1ccc(-c2cccs2)nn1CN1CCN(c2ccccn2)CC1
cytotoxicity at 10 µM: -0.383%

CCc1ccc2c(C3CN(S(C)(=O)=O)C3)ncn2c1
cytotoxicity at 10 µM: 10.6%

CC(NC(=O)c1ccc(C#N)cn1)C1(N2CCOCC2)CCCC1 (centres undefined)
cytotoxicity at 10 µM: 2.54%

O=C(c1ccoc1)N1CCCN(C(=O)c2ccc(C3CCCN3)s2)CC1 (centres undefined)
cytotoxicity at 10 µM: 1.27%

COCC(=O)N1CCCN(Cc2cc(O)c3ccccc3n2)CC1
cytotoxicity at 10 µM: 4.02%

CC(C)c1cc(C(=O)N(C)Cc2cccc3ncccc23)n(C)n1
cytotoxicity at 10 µM: 12.3%

CC(C)n1cc(C(=O)N2CCC(n3cc(C(C)(C)C)nn3)CC2)cn1
cytotoxicity at 10 µM: 1.19%

CN(C)CCN1CCOCC12CCN(C(=O)C1CC1)CC2
cytotoxicity at 10 µM: -7.45%

COCCN1CCC(CNC(=O)C2(c3cc(C)cc(C)c3)CC2)CC1
cytotoxicity at 10 µM: -7.94%

Cc1cc(C(=O)CN2CCN(c3ncccn3)CC2)c(C)n1C(C)C
cytotoxicity at 10 µM: 9.71%

CSCc1cc(F)ccc1CNCc1cccnc1
cytotoxicity at 10 µM: -9.84%

COc1cc(CNCCn2cccn2)c2c(c1)CC(C)O2 (centres undefined)
cytotoxicity at 10 µM: 13.7%

CC(C)NC(=O)[C@H]1C[C@@H]2[C@@H](C1)OCCN2Cc1cccs1
cytotoxicity at 10 µM: 10.3%

O=C(COC[C@@H]1CC[C@H]2[C@H](CCN2Cc2ccco2)O1)N1CCCC1
cytotoxicity at 10 µM: -161%

CC(O)CN1CCN(Cc2coc(-c3ccccc3Cl)n2)CC1 (centres undefined)
cytotoxicity at 10 µM: -4.73%

COCCO[C@@H]1C[C@H]2CN(C(=O)c3cnccn3)CCN2C1
cytotoxicity at 10 µM: -8.58%

CC(C)Oc1ncc(C(=O)N2CCC(CC(N)=O)CC2)cc1Cl
cytotoxicity at 10 µM: -9.47%

CS(=O)(=O)NCC(=O)NC1CCc2nccn2C1 (centres undefined)
cytotoxicity at 10 µM: 16.2%

O=C(CCN1C(=O)CCC1=O)Nc1ccc(Oc2ccc(Cl)cc2)nc1
cytotoxicity at 10 µM: -23.5%

COCCN1CCN(CC(=O)N(C)Cc2ccc(C)o2)CC1C (centres undefined)
cytotoxicity at 10 µM: -127%

CCc1nc2n(n1)CC(NCc1nc(C)ccc1O)CC2 (centres undefined)
cytotoxicity at 10 µM: -9.96%

Cc1ccc(Oc2ncccc2CNC(=O)C2COC(=O)N2)c(F)c1F (centres undefined)
cytotoxicity at 10 µM: 1.82%

O=C1CSc2ccc(C(=O)N3CCCC(n4cccn4)C3)cc2N1 (centres undefined)
cytotoxicity at 10 µM: -6.65%

CC(=O)N1CCCC(C(=O)NCCOc2cc(C)cc(C)c2)C1 (centres undefined)
cytotoxicity at 10 µM: -3.43%

CCc1noc(CN2CCC(c3ccnn3CCO)CC2)n1
cytotoxicity at 10 µM: -11%

CCOC(=O)N1CCC(C(=O)Nc2nnc(C(F)(F)F)[nH]2)CC1
cytotoxicity at 10 µM: -6.01%

CCN1CCOCC12CCN(C(=O)Cc1ccccc1)CC2
cytotoxicity at 10 µM: -75.3%

CCC1CN(C(=O)c2ccccc2N(C)C)CCN1C(C)C (centres undefined)
cytotoxicity at 10 µM: -0.238%

O=C(C1CCCC1)N1CCCC1c1nnc2n1CCCCC2 (centres undefined)
cytotoxicity at 10 µM: -2.58%

Cc1noc(NCc2cn(C)nc2-c2ccncc2)n1
cytotoxicity at 10 µM: -3.48%

c1ccc(CN2CCN3C[C@H](Oc4cncnc4)C[C@H]3C2)nc1
cytotoxicity at 10 µM: -99.8%

CN1CC2(CCN(c3ncnc4c3CCNC4)CC2)OC1=O
cytotoxicity at 10 µM: -3.2%

CCS(=O)(=O)NCc1nc(C)cc(N2CCCCC2)n1
cytotoxicity at 10 µM: 6.79%

Cc1cc(C)cc(-c2ccc(CC3(C(=O)O)CCOCC3)cc2)c1
cytotoxicity at 10 µM: 4.81%

CN1CCN(c2cc(NC(=O)c3cnccn3)ncn2)CC1
cytotoxicity at 10 µM: -1.23%

— ChEMBL document CHEMBL4513216, “Probing the Open Global Health Chemical Diversity Library for Multistage-Active Starting Points for Next-Generation Antimalarials” (ACS Infect Dis, 2020)
